PMC7323835 (American Journal of Clinical Oncology, 2020)

Columns and labels:
advanced solid tumors = test: Tumor response; assay type: in vivo, human
In short: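 Patients with previously treated advanced solid tumours were enrolled in an open-label 3+3 escalation. The test compound was given as an oral liquid (100 mg/mL in lecithin/propylene glycol/PEG/TPGS vehicle) once daily, ≥2 h from meals, in 28-day cycles. CT/MRI was scored by RECIST v1.1 (CR/PR/SD/PD) every 8 weeks (±7 d) until progression, discontinuation or consent withdrawal. SD duration was counted in cycles.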

[1] = Plasma pharmacokinetics of SLC-0111 after single and repeated dosing; assay type: in vivo, human; details: for AUC(0-t) / Tmax: human, plasma, oral; for AUC(0-t): AUC(0-24), Day 1, mean; for Tmax: range of cohort means
rats = test: GLP 28-day toxicology study in rats; assay type: in vivo, rat; details: highest dose tested in rats, 28-day GLP
[2] = system: patients with previously treated, advanced solid tumors; test: Phase 1 dose escalation study: safety and tolerability; assay type: in vivo, human

NS(=O)(=O)c1ccc(NC(=O)Nc2ccc(F)cc2)cc1 [SLC-0111, 4-[(4-fluorophenyl)carbamoyl]amino-benzene sulfonamide]
Objective responses (advanced solid tumors; all cohorts): no objective responses were observed
Stable disease maintained, number of 28-day cycles (advanced solid tumors; cohort 1 (500 mg), one patient with sarcoma of spine): 10 cycles
Stable disease up to cycle (advanced solid tumors; cohort 3 (2000 mg), one patient with colorectal cancer): ≤ 7
Prolonged stable disease (SD), duration (advanced solid tumors; observed in 2 patients): > 24 weeks
Day 28/Day 1 AUC(0-24) ratio ([1]; 500 mg/d): 2.01±0.879
Day 28/Day 1 Cmax±SD ratio ([1]; 500 mg/d): 1.32±0.298
Day 28/Day 1 AUC(0-24) ratio ([1]; 1000 mg/d): 1.47±1.42
Day 28/Day 1 Cmax±SD ratio ([1]; 1000 mg/d): 1.17±1.02
Day 28/Day 1 AUC(0-24) ratio ([1]; 2000 mg/d): 2.18±0.247
Day 28/Day 1 Cmax±SD ratio ([1]; 2000 mg/d): 3.70±4.30
Dose proportionality of exposure (in words) ([1]; Cmax and AUC(0-24), days 1 and 28, 500-2000 mg): generally dose proportional
AUC(0-t) ([1]; 500 mg, 500 mg, N=3): 33000 ng·h/mL
AUC(0-t) ([1]; 1000 mg, 1000 mg, N=3): 70000 ng·h/mL
AUC(0-t) ([1]; 2000 mg, 2000 mg, N=2): 94000 ng·h/mL
Tmax ([1]; Day 1, 500-2000 mg cohorts): 2.46 to 6.05 h
Tmax ([1]; Day 28, 500-2000 mg cohorts): 2.61 to 5.02 h
Severe toxic dose in 10% (STD10) of treated rodents (rats): 500 mg/kg/day
Dose-limiting toxicities (in words) ([2]; 500, 1000 and 2000 mg, cycle 1, 10 evaluable patients): No protocol defined DLTs were observed
Hypophosphatemia, Grade of the grade 3-4 events (CTCAE) ([2]; Cohort 1 (500 mg)): 3
Fatigue, Grade of the grade 3-4 events (CTCAE) ([2]; Cohort 2 (1000 mg)): 3
Pulmonary embolism (SAE), Grade (CTCAE) ([2]; Cohort 2 (1000 mg)): 3
Alanine Transaminase, Grade of the grade 3-4 events (CTCAE) ([2]; Cohort 3 (2000 mg)): 3
Clostridium entercolitis (SAE), Grade (CTCAE) ([2]; Cohort 3 (2000 mg)): 3
Fatigue, Grade of the grade 3-4 events (CTCAE) ([2]; Cohort 3 (2000 mg)): 3
Hepatobiliary disorder (SAE), Grade (CTCAE) ([2]; Cohort 3 (2000 mg)): 3
Hypophosphatemia, Grade of the grade 3-4 events (CTCAE) ([2]; Cohort 3 (2000 mg)): 3
Total treatment emergent AEs reported over the course of the study ([2]; all cohorts, 17 patients): 184
Treatment emergent AEs considered related to SLC-0111 ([2]; all cohorts, 17 patients): 91
SAEs recorded across the entire study group ([2]; all cohorts, only hepatobiliary disorder drug related): Three
Tolerability (in words) ([2]; doses of 1000 mg daily or below): generally well tolerated
Maximum tolerated dose ([2]; doses up to 2000 mg daily): not established
Recommended phase II dose (RP2D) ([2]; oral liquid formulation, once daily): 1000 mg/day
